ChEMBL document CHEMBL4152391, “Bile Acid Oligomers and Their Combination with Antibiotics To Combat Bacterial Infections” (J Med Chem, 2018)
Values after ≈ are worked out from the molar mass of the structure shown. Active and inactive are the calls of the source. The calls are words filed in the database; no cut-off is given here.

Legend:
Staphylococcus aureus [1] = assay: Antibiofilm activity against Staphylococcus aureus ATCC 29213 at 128 ug/ml after 18 hrs by XTT-menadione assay relative to control; type: functional
How it was run: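 Biofilms grown 24 h at 37 °C from suspension at OD600 0.1 in tryptic soy broth with 1% glucose, washed twice with saline, exposed 18 h at 37 °C to twofold serial dilutions; growth and sterility controls. Read by XTT (0.5 mg/mL)–menadione (10 µM) in MHB, 1 h dark at 37 °C, absorbance 450 nm; MBIC50 and MBIC100 = 50% and 100% inhibition.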

Escherichia coli = assay: Antibacterial activity against Escherichia coli ATCC 25922 at 5 to 100 ug after 18 hrs by agar disk-diffusion method; type: functional, organism-based
How it was run: (§1)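 Agar disk diffusion per CLSI: compound loaded on sterile 6 mm paper disks, dried, placed on Mueller Hinton agar lawned with bacteria at McFarland 0.5; cefotaxime positive and DMSO solvent controls; 37 °C for 18 h; zone of inhibition diameter measured to nearest whole mm.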

Pseudomonas aeruginosa = assay: Antibacterial activity against Pseudomonas aeruginosa at 5 to 100 ug after 18 hrs by agar disk-diffusion method; type: functional, organism-based; how it was run: as §1
Staphylococcus aureus [2] = assay: Antibacterial activity against Staphylococcus aureus ATCC 29213 at 5 to 100 ug after 18 hrs by agar disk-diffusion method; type: functional, organism-based; how it was run: as §1
HEK293 = assay: Cytotoxicity against HEK293 cells assessed as decrease in cell viability at 1 to 200 uM after 24 hrs by Alamar Blue assay; type: cell-based; settings: human, hek293, 24 h
How it was run: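 HEK293 cells in DMEM HG, 10% FBS, 1% pen-strep, 37 °C 5% CO2, passage under 30, used at 80% confluency; seeded 1×10^4/well, after 24 h washed and treated 24 h with 1–200 µM in complete medium; alamar blue (0.15 mg/mL) added for 4 h, absorbance 570 and 600 nm; viability relative to untreated cells as 100%.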

Staphylococcus aureus [3] = assay: Antibacterial activity against Staphylococcus aureus ATCC 29213 at 30 ug after 18 hrs by agar disk-diffusion method; type: functional; how it was run: as §1
Staphylococcus aureus [4] = assay: Antibacterial activity against Staphylococcus aureus ATCC 29213 after 18 hrs by broth microdilution method; type: functional, organism-based; settings: ATCC 29213, 18 h
How it was run: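 Broth microdilution per CLSI for water-insoluble agents: twofold serial dilutions made in DMSO at 100x final, diluted in Mueller Hinton broth to 1% final DMSO; 5x10^5 cfu/mL bacteria exposed 18 h at 37 °C with positive, growth and sterility controls. MIC = lowest concentration giving complete growth inhibition (turbidity and XTT reduction); IC50 from OD600 dose-response inflection point.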

SMILES	Activity (Escherichia coli)	Activity (Pseudomonas aeruginosa)	Activity (Staphylococcus aureus [2])	Activity (HEK293)	other results
NCC[C@H](O)C(=O)N[C@@H]1C[C@H](N)[C@@H](O[C@H]2O[C@H](CN)[C@@H](O)[C@H](O)[C@H]2O)[C@H](O)[C@H]1O[C@H]1O[C@H](CO)[C@@H](O)[C@H](N)[C@H]1O [AMIKACIN]					Activity (Staphylococcus aureus [1]): <50%
CCCCCCCCCCCCCCCC(=O)NCCNCCNC(=O)CC[C@@H](C)[C@H]1CC[C@H]2[C@@H]3[C@H](O)C[C@@H]4C[C@H](O)CC[C@]4(C)[C@H]3C[C@H](O)[C@]12C	inactive	inactive	inactive		
C[C@H](CCC(=O)N1CCCN(C(=O)CC[C@@H](C)[C@H]2CC[C@H]3[C@@H]4[C@H](O)C[C@@H]5C[C@H](O)CC[C@]5(C)[C@H]4C[C@H](O)[C@]23C)CCN(C(=O)CC[C@@H](C)[C@H]2CC[C@H]3[C@@H]4[C@H](O)C[C@@H]5C[C@H](O)CC[C@]5(C)[C@H]4C[C@H](O)[C@]23C)CCCN(C(=O)CC[C@@H](C)[C@H]2CC[C@H]3[C@@H]4[C@H](O)C[C@@H]5C[C@H](O)CC[C@]5(C)[C@H]4C[C@H](O)[C@]23C)CC1)[C@H]1CC[C@H]2[C@@H]3[C@H](O)C[C@@H]4C[C@H](O)CC[C@]4(C)[C@H]3C[C@H](O)[C@]12C	inactive	inactive	inactive	Non-Toxic	
C[C@H](CCC(=O)NCCN(CCN(CCNC(=O)CC[C@@H](C)[C@H]1CC[C@H]2[C@@H]3[C@H](O)C[C@@H]4C[C@H](O)CC[C@]4(C)[C@H]3C[C@H](O)[C@]12C)C(=O)OC(C)(C)C)C(=O)OC(C)(C)C)[C@H]1CC[C@H]2[C@@H]3[C@H](O)C[C@@H]4C[C@H](O)CC[C@]4(C)[C@H]3C[C@H](O)[C@]12C	inactive	inactive	inactive		
CC(C)(C)OC(=O)NCCN(CCN)C(=O)OC(C)(C)C	inactive	inactive			
C[C@H](CCC(=O)NCCN(CCNC(=O)CC[C@@H](C)[C@H]1CC[C@H]2[C@@H]3[C@H](O)C[C@@H]4C[C@H](O)CC[C@]4(C)[C@H]3C[C@H](O)[C@]12C)CCNC(=O)CC[C@@H](C)[C@H]1CC[C@H]2[C@@H]3[C@H](O)C[C@@H]4C[C@H](O)CC[C@]4(C)[C@H]3C[C@H](O)[C@]12C)[C@H]1CC[C@H]2[C@@H]3[C@H](O)C[C@@H]4C[C@H](O)CC[C@]4(C)[C@H]3C[C@H](O)[C@]12C	inactive	inactive	inactive	Non-Toxic	
C[C@H](CCC(=O)NCCN(CCNC(=O)CC[C@@H](C)[C@H]1CC[C@H]2[C@@H]3CC[C@@H]4C[C@H](O)CC[C@]4(C)[C@H]3C[C@H](O)[C@]12C)CCNC(=O)CC[C@@H](C)[C@H]1CC[C@H]2[C@@H]3CC[C@@H]4C[C@H](O)CC[C@]4(C)[C@H]3C[C@H](O)[C@]12C)[C@H]1CC[C@H]2[C@@H]3CC[C@@H]4C[C@H](O)CC[C@]4(C)[C@H]3C[C@H](O)[C@]12C	inactive	inactive	inactive	Non-Toxic	
CCCCCCCCCCCCCCCC(=O)N(CCNC(=O)CC[C@@H](C)[C@H]1CC[C@H]2[C@@H]3[C@H](O)C[C@@H]4C[C@H](O)CC[C@]4(C)[C@H]3C[C@H](O)[C@]12C)CCNC(=O)CC[C@@H](C)[C@H]1CC[C@H]2[C@@H]3[C@H](O)C[C@@H]4C[C@H](O)CC[C@]4(C)[C@H]3C[C@H](O)[C@]12C	inactive	inactive	inactive		
CO/N=C(\C(=O)N[C@@H]1C(=O)N2C(C(=O)O)=C(COC(C)=O)CS[C@H]12)c1csc(N)n1 [CEFOTAXIME]					Activity (Staphylococcus aureus [1]): <50%
C[C@H](CCC(=O)NCCNC(=O)CC[C@@H](C)[C@H]1CC[C@H]2[C@@H]3CC[C@@H]4C[C@H](O)CC[C@]4(C)[C@H]3C[C@H](O)[C@]12C)[C@H]1CC[C@H]2[C@@H]3CC[C@@H]4C[C@H](O)CC[C@]4(C)[C@H]3C[C@H](O)[C@]12C	inactive	inactive		Non-Toxic	Activity (Staphylococcus aureus [3]): inactive
C[C@H](CCC(=O)NCCNCCNC(=O)CC[C@@H](C)[C@H]1CC[C@H]2[C@@H]3CC[C@@H]4C[C@H](O)CC[C@]4(C)[C@H]3C[C@H](O)[C@]12C)[C@H]1CC[C@H]2[C@@H]3CC[C@@H]4C[C@H](O)CC[C@]4(C)[C@H]3C[C@H](O)[C@]12C	inactive	inactive			Activity (Staphylococcus aureus [3]): inactive
C[C@H](CCC(=O)NCCCCCNC(=O)CC[C@@H](C)[C@H]1CC[C@H]2[C@@H]3[C@H](O)C[C@@H]4C[C@H](O)CC[C@]4(C)[C@H]3C[C@H](O)[C@]12C)[C@H]1CC[C@H]2[C@@H]3[C@H](O)C[C@@H]4C[C@H](O)CC[C@]4(C)[C@H]3C[C@H](O)[C@]12C	inactive	inactive	inactive		
CCCCCCCCCCCCCCCC(=O)NCCNCCN	inactive	inactive			
C[C@H](CCC(=O)NCCCNC(=O)CC[C@@H](C)[C@H]1CC[C@H]2[C@@H]3[C@H](O)C[C@@H]4C[C@H](O)CC[C@]4(C)[C@H]3C[C@H](O)[C@]12C)[C@H]1CC[C@H]2[C@@H]3[C@H](O)C[C@@H]4C[C@H](O)CC[C@]4(C)[C@H]3C[C@H](O)[C@]12C	inactive	inactive		Non-Toxic	Activity (Staphylococcus aureus [3]): inactive
CN[C@H](CC(C)C)C(=O)N[C@H]1C(=O)N[C@@H](CC(N)=O)C(=O)N[C@H]2C(=O)N[C@H]3C(=O)N[C@H](C(=O)N[C@H](C(=O)O)c4cc(O)cc(O)c4-c4cc3ccc4O)[C@H](O)c3ccc(c(Cl)c3)Oc3cc2cc(c3O[C@@H]2O[C@H](CO)[C@@H](O)[C@H](O)[C@H]2O[C@H]2C[C@](C)(N)[C@H](O)[C@H](C)O2)Oc2ccc(cc2Cl)[C@H]1O [VANCOMYCIN]					Activity (Staphylococcus aureus [1]): <50%
CC(=O)N(CCNC(=O)CC[C@@H](C)[C@H]1CC[C@H]2[C@@H]3[C@H](O)C[C@@H]4C[C@H](O)CC[C@]4(C)[C@H]3C[C@H](O)[C@]12C)CCNC(=O)CC[C@@H](C)[C@H]1CC[C@H]2[C@@H]3[C@H](O)C[C@@H]4C[C@H](O)CC[C@]4(C)[C@H]3C[C@H](O)[C@]12C	inactive	inactive	inactive		
CCCCCCCCCCCCCCCC(=O)NCCN(CCNC(=O)OC(C)(C)C)C(=O)OC(C)(C)C	inactive	inactive			
C[C@H](CCC(=O)NCCCNC(=O)CC[C@@H](C)[C@H]1CC[C@H]2[C@@H]3CC[C@@H]4C[C@H](O)CC[C@]4(C)[C@H]3C[C@H](O)[C@]12C)[C@H]1CC[C@H]2[C@@H]3CC[C@@H]4C[C@H](O)CC[C@]4(C)[C@H]3C[C@H](O)[C@]12C	inactive	inactive		Non-Toxic	Activity (Staphylococcus aureus [3]): inactive
C[C@H](CCC(=O)NCCNC(=O)CC[C@@H](C)[C@H]1CC[C@H]2[C@@H]3[C@H](O)C[C@@H]4C[C@H](O)CC[C@]4(C)[C@H]3C[C@H](O)[C@]12C)[C@H]1CC[C@H]2[C@@H]3[C@H](O)C[C@@H]4C[C@H](O)CC[C@]4(C)[C@H]3C[C@H](O)[C@]12C	inactive	inactive		Non-Toxic	Activity (Staphylococcus aureus [3]): inactive
C[C@H](CCC(=O)NCCNCCNCCNC(=O)CC[C@@H](C)[C@H]1CC[C@H]2[C@@H]3[C@H](O)C[C@@H]4C[C@H](O)CC[C@]4(C)[C@H]3C[C@H](O)[C@]12C)[C@H]1CC[C@H]2[C@@H]3[C@H](O)C[C@@H]4C[C@H](O)CC[C@]4(C)[C@H]3C[C@H](O)[C@]12C	inactive	inactive			IC50 (Staphylococcus aureus [4]): 12.1 mg/L (≈ 13 µM); MIC (Staphylococcus aureus [4]): 16 mg/L (≈ 17.3 µM); zone of inhibition at 30 µg/disc (Staphylococcus aureus [3]; ATCC 29213, 18 h, read-out: DIZ): 11 mm
O=C(O)c1cn(C2CC2)c2cc(N3CCNCC3)c(F)cc2c1=O [CIPROFLOXACIN]					Activity (Staphylococcus aureus [1]): <50%
